Laboratory results from ChEMBL document CHEMBL5724801, “EUbOPEN Chemogenomics Library - Multiplex” (2024).
Several values for one entry are separate records, joined by “and”; a condition that tells them apart may be missing. Equal entries are not always repeated.

System: Fibroblast
Experiment: Multiplex assay against human fibroblast
Assay type: toxicity, cell-based
Method in brief: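 Compound was added to live cells that had been stained at seeding with Hoechst33342, BioTracker Green Microtubule Cytoskeleton Dye, MitoTracker Red and Annexin V Alexa Fluor 680, and imaging followed on a CQ1 microscope at 37°C and 5% CO2. CellPathfinder machine-learning gating divided cells into Hoechst high-intensity objects or normal cells, normal cells into healthy, pyknosed or fragmented nuclei, and pyknosed cells into mitotic or apoptotic. Tubulin, mitochondrial-mass and membrane-permeability phenotypes are per cents of healthy-nucleus cells.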

[1] = 12 h, 1 µM, compound concentration 1 uM
[2] = 12 h, 10 µM, compound concentration 10 uM
[3] = 24 h, 1 µM, compound concentration 1 uM
[4] = 24 h, 10 µM, compound concentration 10 uM
[5] = 48 h, 1 µM, compound concentration 1 uM
[6] = 48 h, 10 µM, compound concentration 10 uM

## Cc1c(C(=O)NCCCN(C)C)sc2ncnc(Nc3ccc(F)cc3OC(C)CF)c12 (configuration not stated)
[1]
  Population Fragmented Nuclei (%): 17.37% and 8.18%
  Population Healthy Nuclei (%): 51.64% and 79.93%
  Population Hoechst High Intensity Objects (%): 0%
  Population Membrane Permeable-Phenotype (%): 0.91% and 2.79%
  Population Mitochondria Different-Phenotype (%): 15.45% and 13.95%
  Population Mitotic Cells (%): 92.42% and 75%
  Population Normal (%): 100%
  Population Pyknosed Nuclei (%): 30.99% and 11.9%
  Population Tubulin-Different-Phenotype (%): 30.91% and 38.14%
  Total Cell Count: 213 and 269
[2]
  Population Apoptotic (%): 19.3% and 27.27%
  Population Fragmented Nuclei (%): 12.69% and 4.88%
  Population Healthy Nuclei (%): 43.46% and 60.98%
  Population Hoechst High Intensity Objects (%): 0%
  Population Membrane Permeable-Phenotype (%): 10.62% and 8%
  Population Mitochondria Different-Phenotype (%): 35.4% and 21.45%
  Population Mitotic Cells (%): 80.7% and 72.73%
  Population Normal (%): 100%
  Population Pyknosed Nuclei (%): 43.85% and 34.15%
  Population Tubulin-Different-Phenotype (%): 46.9% and 77.82%
  Total Cell Count: 260 and 451
[3]
  Population Fragmented Nuclei (%): 16.28% and 8.79%
  Population Healthy Nuclei (%): 68.99% and 76.87%
  Population Hoechst High Intensity Objects (%): 0%
  Population Membrane Permeable-Phenotype (%): 2.25% and 3.81%
  Population Mitochondria Different-Phenotype (%): 5.06% and 8.05%
  Population Mitotic Cells (%): 94.74% and 72.73%
  Population Normal (%): 100%
  Population Pyknosed Nuclei (%): 14.73% and 14.33%
  Population Tubulin-Different-Phenotype (%): 28.09% and 38.14%
  Total Cell Count: 258 and 307
[4]
  Population Apoptotic (%): 33.11% and 50.51%
  Population Fragmented Nuclei (%): 9.29% and 4.55%
  Population Healthy Nuclei (%): 35.69% and 45.45%
  Population Hoechst High Intensity Objects (%): 0%
  Population Membrane Permeable-Phenotype (%): 13.54% and 11.11%
  Population Mitochondria Different-Phenotype (%): 40.62% and 36.11%
  Population Mitotic Cells (%): 66.89% and 49.49%
  Population Normal (%): 100%
  Population Pyknosed Nuclei (%): 55.02% and 50%
  Population Tubulin-Different-Phenotype (%): 75% and 87.78%
  Total Cell Count: 269 and 396
[5]
  Population Apoptotic (%): 28.57% and 61.54%
  Population Fragmented Nuclei (%): 15.91% and 10.44%
  Population Healthy Nuclei (%): 79.55% and 85.44%
  Population Hoechst High Intensity Objects (%): 0%
  Population Membrane Permeable-Phenotype (%): 0% and 7.04%
  Population Mitochondria Different-Phenotype (%): 6.94% and 2.59%
  Population Mitotic Cells (%): 71.43% and 38.46%
  Population Normal (%): 100%
  Population Pyknosed Nuclei (%): 4.55% and 4.11%
  Population Tubulin-Different-Phenotype (%): 15.92% and 33.7%
  Total Cell Count: 308 and 316
[6]
  Population Apoptotic (%): 51.69% and 82.89%
  Population Fragmented Nuclei (%): 13.56% and 8.54%
  Population Healthy Nuclei (%): 48.73% and 29.67%
  Population Hoechst High Intensity Objects (%): 0%
  Population Membrane Permeable-Phenotype (%): 14.78% and 17.81%
  Population Mitochondria Different-Phenotype (%): 50.43% and 54.79%
  Population Mitotic Cells (%): 48.31% and 17.11%
  Population Normal (%): 100%
  Population Pyknosed Nuclei (%): 37.71% and 61.79%
  Population Tubulin-Different-Phenotype (%): 76.52% and 83.56%
  Total Cell Count: 236 and 246

## Cc1c(-c2cc(-c3ccccc3Cl)no2)cnn1C1CCNCC1.Cl
[1]
  Population Fragmented Nuclei (%): 12.32% and 5.31%
  Population Healthy Nuclei (%): 58.77% and 79.2%
  Population Hoechst High Intensity Objects (%): 0%
  Population Membrane Permeable-Phenotype (%): 4.03% and 3.91%
  Population Mitochondria Different-Phenotype (%): 17.74% and 8.94%
  Population Mitotic Cells (%): 93.44% and 68.57%
  Population Normal (%): 100%
  Population Pyknosed Nuclei (%): 28.91% and 15.49%
  Population Tubulin-Different-Phenotype (%): 32.26% and 22.91%
  Total Cell Count: 211 and 226
[2]
  Population Apoptotic (%): 18.52% and 39.56%
  Population Fragmented Nuclei (%): 8.72% and 4.05%
  Population Healthy Nuclei (%): 41.74% and 54.95%
  Population Hoechst High Intensity Objects (%): 0%
  Population Membrane Permeable-Phenotype (%): 10.99% and 13.93%
  Population Mitochondria Different-Phenotype (%): 46.15% and 28.69%
  Population Mitotic Cells (%): 81.48% and 60.44%
  Population Normal (%): 100%
  Population Pyknosed Nuclei (%): 49.54% and 40.99%
  Population Tubulin-Different-Phenotype (%): 73.63% and 83.61%
  Total Cell Count: 218 and 222
[3]
  Population Apoptotic (%): 8% and 20.83%
  Population Fragmented Nuclei (%): 12.4% and 7.5%
  Population Healthy Nuclei (%): 67.6% and 82.5%
  Population Hoechst High Intensity Objects (%): 0%
  Population Membrane Permeable-Phenotype (%): 4.73% and 1.01%
  Population Mitochondria Different-Phenotype (%): 7.69% and 3.54%
  Population Mitotic Cells (%): 92% and 79.17%
  Population Normal (%): 100%
  Population Pyknosed Nuclei (%): 20% and 10%
  Population Tubulin-Different-Phenotype (%): 33.73% and 29.8%
  Total Cell Count: 250 and 240
[4]
  Population Apoptotic (%): 36.97% and 65.81%
  Population Fragmented Nuclei (%): 10.44% and 3.51%
  Population Healthy Nuclei (%): 24.18% and 28.07%
  Population Hoechst High Intensity Objects (%): 0%
  Population Membrane Permeable-Phenotype (%): 25% and 20.83%
  Population Mitochondria Different-Phenotype (%): 63.64% and 60.42%
  Population Mitotic Cells (%): 63.03% and 34.19%
  Population Normal (%): 100%
  Population Pyknosed Nuclei (%): 65.38% and 68.42%
  Population Tubulin-Different-Phenotype (%): 72.73% and 68.75%
  Total Cell Count: 182 and 171
[5]
  Population Apoptotic (%): 25% and 11.11%
  Population Fragmented Nuclei (%): 10.69% and 10.92%
  Population Healthy Nuclei (%): 83.79% and 85.92%
  Population Hoechst High Intensity Objects (%): 0%
  Population Membrane Permeable-Phenotype (%): 4.12% and 11.48%
  Population Mitochondria Different-Phenotype (%): 9.05% and 0.82%
  Population Mitotic Cells (%): 75% and 88.89%
  Population Normal (%): 100%
  Population Pyknosed Nuclei (%): 5.52% and 3.17%
  Population Tubulin-Different-Phenotype (%): 31.28% and 31.15%
  Total Cell Count: 290 and 284
[6]
  Population Apoptotic (%): 53.41% and 92.06%
  Population Fragmented Nuclei (%): 14.67% and 6.71%
  Population Healthy Nuclei (%): 37.5% and 51.01%
  Population Hoechst High Intensity Objects (%): 0%
  Population Mitochondria Different-Phenotype (%): 43.48% and 21.05%
  Population Normal (%): 100%
  Population Pyknosed Nuclei (%): 47.83% and 42.28%
  Population Tubulin-Different-Phenotype (%): 15.94% and 32.89%
  Total Cell Count: 184 and 149
